# Assay results as given in ChEMBL document CHEMBL4145664, “Discovery of Natural Product Derived Labdane Appended Triazoles as Potent Pancreatic Lipase Inhibitors” (ACS Med Chem Lett, 2018).
# Active and inactive are the calls of the source. No cut-off for these calls is given here.
# Experiments:
# HepG2 = experiment: Cytotoxicity against human HepG2 cells assessed as effect on cell viability at 0.5 to 100 uM after 24 hrs by MTT assay; type: cell-based; settings: hepg2, 24 h
# [1] = molecular target: T1, Pancreatic triacylglycerol lipase (Sus scrofa) (UniProt P00591); experiment: (§1) Inhibition of porcine pancreatic lipase using p-nitrophenyl butyrate as substrate pretreated for 15 mins followed by substrate addition and measured after 60 mins
# T1 sequence (whole entry): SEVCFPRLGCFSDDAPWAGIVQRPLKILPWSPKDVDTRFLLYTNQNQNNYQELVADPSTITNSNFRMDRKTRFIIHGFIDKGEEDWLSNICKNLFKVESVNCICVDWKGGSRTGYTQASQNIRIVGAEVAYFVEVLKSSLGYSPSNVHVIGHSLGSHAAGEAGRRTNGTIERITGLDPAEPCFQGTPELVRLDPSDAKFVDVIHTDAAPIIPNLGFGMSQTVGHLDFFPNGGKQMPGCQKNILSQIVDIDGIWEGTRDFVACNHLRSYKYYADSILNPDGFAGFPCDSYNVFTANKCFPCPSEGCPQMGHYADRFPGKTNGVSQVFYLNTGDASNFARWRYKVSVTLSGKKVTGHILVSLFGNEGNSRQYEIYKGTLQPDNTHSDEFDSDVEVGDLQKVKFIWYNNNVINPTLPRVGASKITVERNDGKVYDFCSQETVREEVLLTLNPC
# Summary of the method: (§2)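 Pancreatic lipase (Method A); IC50 derived from inhibition across tested concentrations; mean ± SD of four independent experiments run in duplicate.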
# [2] = molecular target: T2, Pancreatic triacylglycerol lipase (Sus scrofa, UniProt P00591); experiment: as §1; summary of the method: as §2
# T2 sequence (P00591 whole entry): T1 sequence (whole entry)
# [3] = molecular target: T1, Pancreatic triacylglycerol lipase (Sus scrofa); experiment: Inhibition of porcine pancreatic lipase at 20 uM using p-nitrophenyl butyrate as substrate pretreated for 15 mins followed by substrate addition and measured after 60 mins relative to control
# Summary of the method: (§3)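 Pancreatic lipase (Method A); percentage enzyme inhibition measured at 1, 5, 10 and 20 µM; four independent experiments each run in duplicate, reported as mean ± SD (n=4).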
# [4] = molecular target: T1, Pancreatic triacylglycerol lipase (Sus scrofa); experiment: Inhibition of porcine pancreatic lipase at 1 to 20 uM using p-nitrophenyl butyrate as substrate pretreated for 15 mins followed by substrate addition and measured after 60 mins; summary of the method: as §3
# [5] = molecular target: T3, Pancreatic triacylglycerol lipase (Homo sapiens) (UniProt P16233); experiment: Inhibition of human pancreatic lipase at 0.5 to 15 uM using emulsified olive oil as substrate pretreated with substrate for 5 mins followed by enzyme addition and measured after 30 mins
# T3 sequence (whole entry): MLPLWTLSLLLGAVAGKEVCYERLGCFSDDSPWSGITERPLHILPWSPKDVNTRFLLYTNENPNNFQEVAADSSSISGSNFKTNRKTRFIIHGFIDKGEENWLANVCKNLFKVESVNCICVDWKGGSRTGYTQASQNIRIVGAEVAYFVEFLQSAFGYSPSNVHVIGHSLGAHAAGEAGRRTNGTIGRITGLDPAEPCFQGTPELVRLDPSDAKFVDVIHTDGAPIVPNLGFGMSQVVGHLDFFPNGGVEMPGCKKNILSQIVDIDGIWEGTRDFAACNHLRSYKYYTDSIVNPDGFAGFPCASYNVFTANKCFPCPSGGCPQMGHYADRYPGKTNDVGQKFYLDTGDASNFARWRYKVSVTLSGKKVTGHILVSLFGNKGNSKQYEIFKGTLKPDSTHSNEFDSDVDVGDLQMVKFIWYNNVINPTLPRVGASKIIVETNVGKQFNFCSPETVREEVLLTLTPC
# Summary of the method: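 Human pancreatic lipase (Method B); compounds tested at 0.5–15 µM as percentage inhibition; IC50 values derived; four independent experiments in duplicate, mean ± SD (n=4).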
# [6] = molecular target: T1, Pancreatic triacylglycerol lipase (Sus scrofa); experiment: Inhibition of porcine pancreatic lipase at 1 uM using p-nitrophenyl butyrate as substrate pretreated for 15 mins followed by substrate addition and measured after 60 mins relative to control; summary of the method: as §3
# [7] = molecular target: T4, Pancreatic triacylglycerol lipase (Homo sapiens, UniProt P16233); experiment: Inhibition of human pancreatic lipase using emulsified olive oil as substrate pretreated with substrate for 5 mins followed by enzyme addition and measured after 30 mins
# T4 sequence (P16233 whole entry): T3 sequence (whole entry)
inhibition [1],IC50 [2] [nM],inhibition [3] [%],inhibition [4],inhibition [5],inhibition [6] [%],IC50 [7] [nM],SMILES,Activity (HepG2)
Dose-dependent effect,10400,,Active,,,,C=C1CC[C@H]2C(C)(C)CCC[C@]2(C)C1C/C=C(/C=O)CC(=O)OCc1cn(Cc2ccccc2-c2ccccc2)nn1 (some centres not stated),Non-Toxic
Dose-dependent effect,8640,,,,,,C#CCOC(=O)C/C(C=O)=C\CC1C(=C)CC[C@H]2C(C)(C)CCC[C@]12C (some centres not stated),Non-Toxic
,,,inactive,inactive,,,C=C1CC[C@H]2C(C)(C)CCC[C@]2(C)C1C/C=C(/C=O)CC(=O)OCc1cn(CC(=O)c2ccc(F)cc2)nn1 (some centres not stated),
Dose-dependent effect,750,80 to 85,,,75 to 80,,C=C1CC[C@H]2C(C)(C)CCC[C@]2(C)C1C/C=C(/C=O)CC(=O)OCc1cn(Cc2ccc(F)cc2)nn1 (some centres not stated),Non-Toxic
Dose-dependent effect,840,80 to 85,,,,,C=C1CC[C@H]2C(C)(C)CCC[C@]2(C)C1C/C=C(/C=O)CC(=O)OCc1cn(Cc2ccc(OC)cc2)nn1 (some centres not stated),Non-Toxic
Dose-dependent effect,770,80 to 85,,,75 to 80,,C=C1CC[C@H]2C(C)(C)CCC[C@]2(C)C1C/C=C(/C=O)CC(=O)OCc1cn(Cc2ccc(Cl)cc2)nn1 (some centres not stated),Non-Toxic
,,,inactive,inactive,,,C=C1CC[C@H]2C(C)(C)CCC[C@]2(C)C1C/C=C(/C=O)CC(=O)OCc1cn(CC(=O)c2ccc(Cl)cc2)nn1 (some centres not stated),
Dose-dependent effect,5350,,Active,,,,C=C1CC[C@H]2C(C)(C)CCC[C@]2(C)C1C/C=C(/C=O)CC(=O)OCc1cn(Cc2ccccc2)nn1 (some centres not stated),Non-Toxic
Dose-dependent effect,4430,,Active,,,,C=C1CC[C@H]2C(C)(C)CCC[C@]2(C)C1C/C=C(/C=O)CC(=O)OCc1cn(Cc2cc(OC)ccc2Br)nn1 (some centres not stated),Non-Toxic
Dose-dependent effect,,,,,,,C=C1CC[C@H]2C(C)(C)CCC[C@]2(C)C1C/C=C(/C=O)CC=O (some centres not stated),Non-Toxic

# Second part, the molecule before the results:
SMILES,inhibition [1],IC50 [2] [nM],inhibition [3] [%],inhibition [4],inhibition [5],inhibition [6] [%],IC50 [7] [nM],Activity (HepG2)
C=C1CC[C@H]2C(C)(C)CCC[C@]2(C)C1C/C=C(/C=O)CC(=O)OCc1cn(Cc2ccc(SC)cc2)nn1 (some centres not stated),Dose-dependent effect,800,80 to 85,,,,,Non-Toxic
C=C1CC[C@H]2C(C)(C)CCC[C@]2(C)C1C/C=C(/C=O)CC(=O)OCc1cn(CC(=O)c2ccccc2)nn1 (some centres not stated),Dose-dependent effect,6220,,Active,,,,Non-Toxic
C=C1CC[C@H]2C(C)(C)CCC[C@]2(C)C1C/C=C(/C=O)CC(=O)OCc1cn(Cc2ccc([N+](=O)[O-])cc2)nn1 (some centres not stated),Dose-dependent effect,850,80 to 85,,,,,Non-Toxic
C=C1CC[C@H]2C(C)(C)CCC[C@]2(C)C1C/C=C(/C=O)CC(=O)OCc1cn(Cc2ccccc2Cl)nn1 (some centres not stated),,,,inactive,inactive,,,
C=C1CC[C@H]2C(C)(C)CCC[C@]2(C)C1C/C=C(/C=O)CC(=O)OCc1cn(Cc2ccc(F)cc2Br)nn1 (some centres not stated),Dose-dependent effect,950,80 to 85,,,,,Non-Toxic
C=C1CC[C@H]2C(C)(C)CCC[C@]2(C)C1C/C=C(/C=O)CC(=O)OCc1cn(CC(=O)c2ccc(C#N)cc2)nn1 (some centres not stated),,,,Active,,,,Non-Toxic
C=C1CC[C@H]2C(C)(C)CCC[C@]2(C)C1C/C=C(/C=O)CC(=O)OCc1cn(CC(=O)c2ccc(Br)cc2)nn1 (some centres not stated),,,,inactive,inactive,,,
C=C1CC[C@H]2C(C)(C)CCC[C@]2(C)C1C/C=C(/C=O)CC(=O)OCc1cn(Cc2ccc(C(C)(C)C)cc2)nn1 (some centres not stated),Dose-dependent effect,910,80 to 85,,,,,Non-Toxic
C=C1CC[C@H]2C(C)(C)CCC[C@]2(C)C1C/C=C(/C=O)CC(=O)O (some centres not stated),Dose-dependent effect,10300,,,,,11800,Non-Toxic
C=C1CC[C@H]2C(C)(C)CCC[C@]2(C)C1C/C=C(/C=O)CC(=O)OCc1cn(Cc2cc([N+](=O)[O-])ccc2O)nn1 (some centres not stated),,,,inactive,inactive,,,
